According to ChEMBL document CHEMBL1121953, “Carbon-7 substituted actinomycin D analogues as improved antitumor agents: synthesis and DNA-binding and biological properties” (J Med Chem, 1982):
Converted amounts (≈) assume the structure as drawn. *1 amine or outer side, *2 acyl side, *3 side chain or, on linkers, in order; H or OH if unused. Where a SMILES comes first, the peptide text is derived from it. Bridges are numbered along the chain shown (N, C = ends). Roman numbers before positions name the chains, in order. [ ]: non-standard residue; d: D form. Actinocin(9to1) = Cc1c2oc3c(C)ccc(C(=O)[*:1])c3nc-2c(C(=O)[*:2])c(N)c1=O; NMeV = CN[C@H](C(=O)O)C(C)C; Sar = CNCC(=O)O

Experiments:
Homo sapiens = species: Homo sapiens; assay: In vitro growth inhibitory activity against human lymphoblastic leukemia cells; assay type: functional; details: read-out: ID50 (the source's name)
Outline: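 CCRF-CEM human lymphoblastic leukemia cells in log-phase growth; compounds dissolved in Me₂SO, final growth medium 1% Me₂SO.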

P388 [1] = assay: Number of mice with P-388 lymphocytic leukemia cured( 0.15 mg/kg),ip.; 0/7; assay type: functional, Mus musculus
Outline: (§1)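 Male CDF1 mice (18-23 g) were inoculated ip with 10⁶ P-388 cells on day 0. Drug was given ip in 10% dimethyl sulfoxide-saline on days 1, 5 and 9. Test solutions were kept at 0-4 °C, protected from light, and checked periodically for stability and homogeneity by TLC and HPLC. Read-out was survival, median survival time, increase in life span and tumor-free cures per 7 animals.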

P388 [2] = assay: Number of mice with P-388 lymphocytic leukemia cured( 0.3 mg/kg),ip; 2/7; assay type: functional, Mus musculus; outline: as §1
P388 [3] = assay: Number of mice with P-388 lymphocytic leukemia cured( 0.6 mg/kg),ip; 1/7; assay type: functional, Mus musculus; outline: as §1
P388 [4] = assay: Number of mice with P-388 lymphocytic leukemia cured( 1.2 mg/kg),ip; 0/7; assay type: functional, Mus musculus; outline: as §1
P388 [5] = assay: Number of mice with P-388 lymphocytic leukemia cured.( 1.8 mg/kg),ip; 0/7; assay type: functional, Mus musculus
P388 [6] = assay: Antitumor activity against P-388 lymphocytic leukemia in CDF1 hybrid male mice measured as percent increase in lifespan( 1.2 mg/kg),ip; assay type: functional; details: Mus musculus; outline: as §1
P388 [7] = assay: Antitumor activity against P-388 lymphocytic leukemia in CDF1 hybrid male mice measured as percent increase in lifespan( 1.8 mg/kg),ip; assay type: functional; details: Mus musculus; outline: as §1
P388 [8] = assay: Antitumor activity against P-388 lymphocytic leukemia in CDF1 hybrid male mice measured as percent increase in lifespan(0.15 mg/kg),ip; assay type: functional, Mus musculus; outline: as §1
P388 [9] = assay: Antitumor activity against P-388 lymphocytic leukemia in CDF1 hybrid male mice measured as percent increase in lifespan(0.3 mg/kg),ip; assay type: functional, Mus musculus; outline: as §1
P388 [10] = assay: Antitumor activity against P-388 lymphocytic leukemia in CDF1 hybrid male mice measured as percent increase in lifespan(0.6 mg/kg),ip; assay type: functional, Mus musculus; outline: as §1
P388 [11] = assay: Maximum tolerated dose was determined compared to 7-(2,3-Epoxypropoxy)-actinomycin D against P-388 leukemia in mice(3 days); assay type: functional, Mus musculus
Outline: (§2)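 Tumor-free male CDF1 mice (18-23 g) received a broad dose range ip in 10% dimethyl sulfoxide-saline, either on days 1, 5, 9 (three injections) or on 4 successive days (qd 1-4). Deaths were recorded over 21 days. MTD was the dose lethal to 10% (LD10), taken from a plot of log dose vs percent mortality. Average of two experiments.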

P388 [12] = assay: Maximum tolerated dose was determined compared to 7-(2,3-Epoxypropoxy)-actinomycin D against P-388 leukemia in mice(4 days); assay type: functional, Mus musculus; outline: as §2
P388 [13] = assay: Antitumor activity against P-388 lymphocytic leukemia in CDF1 hybrid male mice measured as median survival time ( 1.8 mg/kg),ip; assay type: functional, Mus musculus; outline: as §1
P388 [14] = assay: Minimum effective dose was determined compared to 7-(2,3-Epoxypropoxy)-actinomycin D against P-388 leukemia in mice(3 days); assay type: functional, Mus musculus; set-up: unit: mg/kg
Outline: (§3)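 MED was the dose (mg/kg) giving a 40% increase in life span over control in mice bearing ip P-388 leukemia. Drug was given ip in 10% dimethyl sulfoxide-saline on a q4d 1, 5, 9 (three injections) or qd 1-4 (four injections) schedule.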

P388 [15] = assay: Minimum effective dose was determined compared to 7-(2,3-Epoxypropoxy)-actinomycin D against P-388 leukemia in mice(4 days); assay type: functional, Mus musculus; outline: as §3
P388 [16] = assay: Antitumor activity against P-388 lymphocytic leukemia in CDF1 hybrid male mice measured as median survival time ( 0.15 mg/kg),ip; assay type: functional, Mus musculus; outline: as §1
P388 [17] = assay: Antitumor activity against P-388 lymphocytic leukemia in CDF1 hybrid male mice measured as median survival time ( 0.3 mg/kg),ip; assay type: functional, Mus musculus; outline: as §1
P388 [18] = assay: Antitumor activity against P-388 lymphocytic leukemia in CDF1 hybrid male mice measured as median survival time ( 0.6 mg/kg),ip; assay type: functional, Mus musculus; outline: as §1
P388 [19] = assay: Antitumor activity against P-388 lymphocytic leukemia in CDF1 hybrid male mice measured as median survival time ( 1.2 mg/kg),ip; assay type: functional, Mus musculus; outline: as §1
P388 [20] = assay: Number of mice with P-388 lymphocytic leukemia cured( 0.031 mg/kg),ip; 0/7; assay type: functional, Mus musculus
P388 [21] = assay: Number of mice with P-388 lymphocytic leukemia cured( 0.125 mg/kg),ip.; 1/7; assay type: functional, Mus musculus
P388 [22] = assay: Number of mice with P-388 lymphocytic leukemia cured( 0.250 mg/kg),ip; 0/7; assay type: functional, Mus musculus; details: dose 0.25 mg/kg
P388 [23] = assay: Number of mice with P-388 lymphocytic leukemia cured.( 0.062 mg/kg),ip; 0/7; assay type: functional, Mus musculus
P388 [24] = assay: Antitumor activity against P-388 lymphocytic leukemia in CDF1 hybrid male mice measured as percent increase in lifespan( 0.031 mg/kg),ip; assay type: functional; details: Mus musculus; outline: as §1
P388 [25] = assay: Antitumor activity against P-388 lymphocytic leukemia in CDF1 hybrid male mice measured as percent increase in lifespan( 0.125 mg/kg),ip; assay type: functional; details: Mus musculus; outline: as §1
P388 [26] = assay: Antitumor activity against P-388 lymphocytic leukemia in CDF1 hybrid male mice measured as percent increase in lifespan( 0.250 mg/kg),ip; assay type: functional; details: Mus musculus; outline: as §1
P388 [27] = assay: Antitumor activity against P-388 lymphocytic leukemia in CDF1 hybrid male mice measured as percent increase in lifespan(0.062 mg/kg),ip; assay type: functional, Mus musculus; outline: as §1
P388 [28] = assay: Antitumor activity against P-388 lymphocytic leukemia in CDF1 hybrid male mice measured as median survival time (0.031 mg/kg),ip; assay type: functional, Mus musculus; outline: as §1
P388 [29] = assay: Antitumor activity against P-388 lymphocytic leukemia in CDF1 hybrid male mice measured as median survival time (0.062 mg/kg),ip; assay type: functional, Mus musculus; outline: as §1
P388 [30] = assay: Antitumor activity against P-388 lymphocytic leukemia in CDF1 hybrid male mice measured as median survival time ( 0.375 mg/kg),ip; assay type: functional, Mus musculus; outline: as §1
P388 [31] = assay: Antitumor activity against P-388 lymphocytic leukemia in CDF1 hybrid male mice measured as median survival time (0.125 mg/kg),ip; assay type: functional, Mus musculus; outline: as §1
P388 [32] = assay: Antitumor activity against P-388 lymphocytic leukemia in CDF1 hybrid male mice measured as median survival time (0.25 mg/kg),ip; assay type: functional, Mus musculus; outline: as §1
[33] = Therapeutic Index measured as the MTD/MED ratio compared to that of compound 3; details: read-out: Therapeutic index
Outline: (§4)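 Therapeutic index is MTD/MED, with ip dosing in 10% dimethyl sulfoxide-saline on a qd 1-4 or q4d 1, 5, 9 schedule. MED is the dose giving a 40% increase in life span over control in P-388-bearing mice. MTD is the LD10 in tumor-free male CDF1 mice (18-23 g) over 21 days, read from a log dose vs. percent mortality plot and averaged over 2-3 experiments.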

[34] = Therapeutic Index measured as the MTD/MED ratio compared to that of compound 4; details: read-out: Therapeutic index; outline: as §4
[35] = In vitro growth inhibitory activity for effect on melting temperature of DNA was determined
Outline: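 DNA thermal denaturation; ΔTm = Tm of DNA-drug complex minus Tm of DNA. Drug 1.4×10⁻⁴ M, DNA (P) 1.4×10⁻³ M in 0.01 M phosphate buffer pH 7.0 with 5×10⁻³ M EDTA and 5% dimethyl sulfoxide.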

Compound Cc1c2oc3c(C)c(OCC(O)CO)cc(C(=O)N[C@@H]4C(=O)N[C@H](C(C)C)C(=O)N5CCC[C@H]5C(=O)N(C)CC(=O)N(C)[C@@H](C(C)C)C(=O)O[C@@H]4C)c3nc-2c(C(=O)N[C@@H]2C(=O)N[C@H](C(C)C)C(=O)N3CCC[C@H]3C(=O)N(C)CC(=O)N(C)[C@@H](C(C)C)C(=O)O[C@@H]2C)c(N)c1=O (stereo partly specified) has an IC50 (Homo sapiens) of 0.085 µg/mL (≈ 0.0632 µM), a Cure (P388 [1]) of 0 and a Cure (P388 [2]) of 2. For the same compound, the Cure (P388 [3]) was 1, the Cure (P388 [4]) was 0 and the Cure (P388 [5]) was 0. It also gave an ILS at 1.2 mg/kg (P388 [6]) of 191%, an ILS at 1.8 mg/kg (P388 [7]) of 36% and an ILS (P388 [8]) of 45%. It also gave an ILS (P388 [9]) of 82%, an ILS (P388 [10]) of 136% and an MTD (P388 [11]) of 1.8. For the same compound, the MTD (P388 [12]) was 1.4, the MST (P388 [13]) was 15 days and the MED (P388 [14]) was 0.15. It also gave an MED (P388 [15]) of 0.125, an MST (P388 [16]) of 16 days and an MST (P388 [17]) of 20 days. It also gave an MST (P388 [18]) of 25 days and an MST (P388 [19]) of 32 days.
Compound Cc1c2oc3c(C)ccc(C(=O)N[C@@H]4C(=O)N[C@H](C(C)C)C(=O)N5CCC[C@H]5C(=O)N(C)CC(=O)N(C)[C@@H](C(C)C)C(=O)O[C@@H]4C)c3nc-2c(C(=O)N[C@@H]2C(=O)N[C@H](C(C)C)C(=O)N3CCC[C@H]3C(=O)N(C)CC(=O)N(C)[C@@H](C(C)C)C(=O)O[C@@H]2C)c(N)c1=O [DACTINOMYCIN] (I: T[dV]P[Sar][NMeV] / II: T[dV]P[Sar][NMeV]; ester I:1-I:C, II:1-II:C; linker I:N-II:N via Actinocin(9to1)) has an IC50 (Homo sapiens) of 0.06 µg/mL (≈ 0.0478 µM), a Cure (P388 [20]) of 0 and a Cure (P388 [21]) of 1. The Cure (P388 [22]) was 0, the Cure (P388 [23]) was 0 and the ILS at 0.031 mg/kg (P388 [24]) was 18%. For the same compound, the ILS at 0.125 mg/kg (P388 [25]) was 136%, the ILS at 0.25 mg/kg (P388 [26]) was 55% and the ILS (P388 [27]) was 45%. It also gave an MST (P388 [28]) of 13 days, an MST (P388 [29]) of 16 days and an MTD (P388 [11]) of 0.25. The MTD (P388 [12]) was 0.15, the MST (P388 [30]) was 9 days and the MST (P388 [31]) was 26 days. It also gave an MST (P388 [32]) of 17 days, an MED (P388 [14]) of 0.0625 and an MED (P388 [15]) of 0.05. For the same compound, the selectivity ratio [33] was 4, the selectivity ratio [34] was 3 and the DNA melting temperature shift (ΔTm) [35] was 7.1 °C.
